The values below come from ChEMBL document CHEMBL4004834, “Transition State-Based Sialyltransferase Inhibitors: Mimicking Oxocarbenium Ion by Simple Amide” (J Med Chem, 2017).

For test [1], the target named is T1, Beta-galactoside alpha-2,6-sialyltransferase 1 (Homo sapiens) (UniProt P15907).
T1 sequence (whole entry): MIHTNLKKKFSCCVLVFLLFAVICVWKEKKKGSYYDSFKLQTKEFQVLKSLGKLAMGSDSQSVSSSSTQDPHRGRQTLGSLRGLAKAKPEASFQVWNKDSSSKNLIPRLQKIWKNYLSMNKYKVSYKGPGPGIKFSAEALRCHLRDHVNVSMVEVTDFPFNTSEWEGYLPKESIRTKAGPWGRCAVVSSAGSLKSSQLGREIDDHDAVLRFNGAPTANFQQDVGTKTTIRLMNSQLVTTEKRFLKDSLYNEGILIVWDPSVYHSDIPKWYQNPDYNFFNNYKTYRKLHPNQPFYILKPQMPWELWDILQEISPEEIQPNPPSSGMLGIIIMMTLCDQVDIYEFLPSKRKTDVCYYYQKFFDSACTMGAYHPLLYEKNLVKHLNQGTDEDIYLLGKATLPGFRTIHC
Description: Inhibition of recombinant human N-terminal His-tagged ST6Gal-1 (44 to 406 residues) at 1 uM using CMP-Neu5Ac as substrate […] by UV/RP-HPLC method. Put shortly: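 hST6Gal-I (aa 44-406), 80 ng per reaction, in pH 6.5 Mes buffer with 2 mM MnCl2 and 0.5% Triton X-100. Inhibitor at 1 µM with CMP-Neu5Ac (250 µM stock) and p-nitrophenyl LacNAc acceptor (5 mM stock), 37 °C, 30 min. Quenched by water and 95 °C for 2 min. Product read by RP-HPLC at 300 nm; donor consumption kept below 15%. Duplicates averaged.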

Test [2] deals with T1, Beta-galactoside alpha-2,6-sialyltransferase 1 (Homo sapiens). Description: Inhibition of recombinant human ST6Gal-1 (44 to 406 residues) assessed as ratio of CMP-Neu5Ac Km to compound Ki […] by UV/RP-HPLC method.
The target in test [3] is T2, Beta-galactoside alpha-2,6-sialyltransferase 1 (Homo sapiens, UniProt P15907).
T2 sequence (P15907 whole entry): T1 sequence (whole entry)
The experiment in a line: Inhibition of recombinant human N-terminal His-tagged ST6Gal-1 (44 to 406 residues) using CMP-Neu5Ac as substrate […] by UV/RP-HPLC method.

Regarding `Nc1ccn([C@@H]2O[C@H](COP(=O)(O)OC(CN3C(=O)CCC3=O)P(=O)(O)O)[C@@H](O)[C@H]2O)c(=O)n1` (stereo in doubt; 5e-s) [listing 1 of 2 here], the inhibition in test [1] is 58.8%. Further, in test [2], the Ratio turned out to be 186.

For the compound `Nc1ccn([C@@H]2O[C@H](COP(=O)(O)OC(C(=O)Nc3ccccc3)P(=O)(O)O)[C@@H](O)[C@H]2O)c(=O)n1` (stereo in doubt; 5b-s) [listing 1 of 2 here], the Ki in test [3] worked out at 106 nM.

As to `Nc1ccn([C@@H]2O[C@H](COP(=O)(O)OC(CNC(=O)c3ccccc3)P(=O)(O)O)[C@@H](O)[C@H]2O)c(=O)n1` (stereo in doubt; 5a-l) [listing 1 of 2 here], the inhibition in test [1] stood at 61.7%. The Ratio in test [2] was found to be 239.

On to `Nc1ccn([C@@H]2O[C@H](COP(=O)(O)OC(CNC(=O)c3ccccc3)P(=O)(O)O)[C@@H](O)[C@H]2O)c(=O)n1` (stereo in doubt; 5a-l) [listing 2 of 2 here], for which the Ki in test [3] was 174 nM.

Turning to `CC(=O)N[C@H]1[C@H](Oc2ccccc2)OC(C(OP(=O)(O)OC[C@H]2O[C@@H](n3ccc(N)nc3=O)[C@H](O)[C@@H]2O)P(=O)(O)O)=C[C@@H]1O` (stereo in doubt; 1-h) [listing 1 of 2 here], the Ki in test [3] was 29 nM.

Regarding `Nc1ccn([C@@H]2O[C@H](COP(=O)(O)OC(C(=O)N3CCCC3)P(=O)(O)O)[C@@H](O)[C@H]2O)c(=O)n1` (stereo in doubt; 5c-S) [listing 1 of 2 here], the inhibition in test [1] was 77%. In addition, in test [2], the Ratio was 694.

For `Nc1ccn([C@@H]2O[C@H](COP(=O)(O)OC(c3ccccc3)P(=O)(O)O)[C@@H](O)[C@H]2O)c(=O)n1` (stereo in doubt; 2l) [listing 1 of 2 here], in test [3], the Ki amounted to 1000 nM.

As to `Nc1ccn([C@@H]2O[C@H](COP(=O)(O)OC(C(=O)N3CCCCC3)P(=O)(O)O)[C@@H](O)[C@H]2O)c(=O)n1` (stereo in doubt; 5d-l) [listing 1 of 2 here], the Ki in test [3] is 45 nM.

As to `Nc1ccn([C@@H]2O[C@H](COP(=O)(O)OC(CN3C(=O)c4ccccc4C3=O)P(=O)(O)O)[C@@H](O)[C@H]2O)c(=O)n1` (stereo in doubt; 5f-s), in test [1], the inhibition came out at 34.5%.

For `Nc1ccn([C@@H]2O[C@H](COP(=O)(O)OC(c3ccccc3)P(=O)(O)O)[C@@H](O)[C@H]2O)c(=O)n1` (stereo in doubt; 2h) [listing 1 of 2 here], in test [3], the Ki was 200 nM.

`Nc1ccn([C@@H]2O[C@H](COP(=O)(O)OC(CN3C(=O)CCC3=O)P(=O)(O)O)[C@@H](O)[C@H]2O)c(=O)n1` (stereo in doubt; 5e-l): the inhibition in test [1] is 15.1%.

With `Nc1ccn([C@@H]2O[C@H](COP(=O)(O)OC(CN3C(=O)CCC3=O)P(=O)(O)O)[C@@H](O)[C@H]2O)c(=O)n1` (stereo in doubt; 5e-s) [listing 2 of 2 here], the Ki in test [3] came out at 224 nM.

Turning to `Nc1ccn([C@@H]2O[C@H](COP(=O)(O)OC(c3ccccc3)P(=O)(O)O)[C@@H](O)[C@H]2O)c(=O)n1` (stereo in doubt; 2l) [listing 2 of 2 here], the Ratio in test [2] worked out at 46.

Take `Nc1ccn([C@@H]2O[C@H](COP(=O)(O)OC(C(=O)N3CCCCC3)P(=O)(O)O)[C@@H](O)[C@H]2O)c(=O)n1` (stereo in doubt; 5d-l) [listing 2 of 2 here]: the inhibition in test [1] amounted to 80.3%. Moreover, the Ratio in test [2] came out at 925.

Take `CC(=O)N[C@H]1[C@H](Oc2ccccc2)OC(C(OP(=O)(O)OC[C@H]2O[C@@H](n3ccc(N)nc3=O)[C@H](O)[C@@H]2O)P(=O)(O)O)=C[C@@H]1O` (stereo in doubt; 1-l) [listing 1 of 2 here]: the inhibition constant Ki in test [3] was 690 nM.

`Nc1ccn([C@@H]2O[C@H](COP(=O)(O)OC(C(=O)N3CCCCC3)P(=O)(O)O)[C@@H](O)[C@H]2O)c(=O)n1` (stereo in doubt; 5d-s) [listing 1 of 2 here]: the Ki in test [3] turned out to be 20 nM.

For `CC(=O)NC[C@@H]1CCC(OP(=O)(O)OC[C@H]2O[C@@H](n3ccc(N)nc3=O)[C@H](O)[C@@H]2O)(P(=O)(O)O)[C@H]1OCc1ccccc1` (stereo in doubt; 4-l), the Ratio in test [2] was found to be 87.

`Nc1ccn([C@@H]2O[C@H](COP(=O)(O)OC(CNC(=O)c3ccccc3)P(=O)(O)O)[C@@H](O)[C@H]2O)c(=O)n1` (stereo in doubt; 5a-s) [listing 1 of 2 here]: the inhibition in test [1] turned out to be 88.9%. In addition, in test [2], the Ratio turned out to be 2600.

Turning to `CC(=O)NC[C@@H]1CCC(OP(=O)(O)OC[C@H]2O[C@@H](n3ccc(N)nc3=O)[C@H](O)[C@@H]2O)(P(=O)(O)O)[C@H]1OCc1ccccc1` (stereo in doubt; 4-h), the Ratio in test [2] was 1490.

For `Nc1ccn([C@@H]2O[C@H](COP(=O)(O)OC(C(=O)N3CCCC3)P(=O)(O)O)[C@@H](O)[C@H]2O)c(=O)n1` (stereo in doubt; 5c-S) [listing 2 of 2 here], the Ki in test [3] is 60 nM.

Take `Nc1ccn([C@@H]2O[C@H](COP(=O)(O)OC(C3CCCC3)P(=O)(O)O)[C@@H](O)[C@H]2O)c(=O)n1` (some centres undefined): the Ratio in test [2] turned out to be 7.1.

`Nc1ccn([C@@H]2O[C@H](COP(=O)(O)OC(c3ccccc3)P(=O)(O)O)[C@@H](O)[C@H]2O)c(=O)n1` (stereo in doubt; 2h) [listing 2 of 2 here]: the Ratio in test [2] is 230.

In the case of `CC(=O)N[C@H]1[C@H](Oc2ccccc2)OC(C(OP(=O)(O)OC[C@H]2O[C@@H](n3ccc(N)nc3=O)[C@H](O)[C@@H]2O)P(=O)(O)O)=C[C@@H]1O` (stereo in doubt; 1-l) [listing 2 of 2 here], the Ratio in test [2] was determined as 67.

`Nc1ccn([C@@H]2O[C@H](COP(=O)(O)OC(C(=O)Nc3ccccc3)P(=O)(O)O)[C@@H](O)[C@H]2O)c(=O)n1` (stereo in doubt; 5b-l) [listing 1 of 2 here]: in test [3], the Ki amounted to 122 nM.

Take `CC(=O)N[C@H]1[C@H](Oc2ccccc2)OC(C(OP(=O)(O)OC[C@H]2O[C@@H](n3ccc(N)nc3=O)[C@H](O)[C@@H]2O)P(=O)(O)O)=C[C@@H]1O` (stereo in doubt; 1-h) [listing 2 of 2 here]: the Ratio in test [2] turned out to be 1580.

With `Nc1ccn([C@@H]2O[C@H](COP(=O)(O)OC(CN3C(=O)c4ccccc4C3=O)P(=O)(O)O)[C@@H](O)[C@H]2O)c(=O)n1` (stereo in doubt; 5f-l), the inhibition in test [1] stood at 14.3%.

Regarding `Nc1ccn([C@@H]2O[C@H](COP(=O)(O)OC(C(=O)N3CCCC3)P(=O)(O)O)[C@@H](O)[C@H]2O)c(=O)n1` (stereo in doubt; 5c-l) [listing 1 of 2 here], the inhibition in test [1] was determined as 65.7%. Further, the Ratio in test [2] is 252.

Take `Nc1ccn([C@@H]2O[C@H](COP(=O)(O)OC(C(=O)N3CCCCC3)P(=O)(O)O)[C@@H](O)[C@H]2O)c(=O)n1` (stereo in doubt; 5d-s) [listing 2 of 2 here]: in test [1], the inhibition turned out to be 86.3%. In addition, the Ratio in test [2] turned out to be 2080.

`Nc1ccn([C@@H]2O[C@H](COP(=O)(O)OC(CNC(=O)c3ccccc3)P(=O)(O)O)[C@@H](O)[C@H]2O)c(=O)n1` (stereo in doubt; 5a-s) [listing 2 of 2 here]: the Ki in test [3] was found to be 16 nM.

In the case of `Nc1ccn([C@@H]2O[C@H](COP(=O)(O)OC(C(=O)Nc3ccccc3)P(=O)(O)O)[C@@H](O)[C@H]2O)c(=O)n1` (stereo in doubt; 5b-l) [listing 2 of 2 here], in test [1], the inhibition turned out to be 67.7%. Moreover, in test [2], the Ratio turned out to be 341.

Regarding `Nc1ccn([C@@H]2O[C@H](COP(=O)(O)O[C@@H](c3cccc(Oc4ccccc4)c3)P(=O)(O)O)[C@@H](O)[C@H]2O)c(=O)n1`, in test [1], the inhibition amounted to 87.6%. In test [2], the Ratio was 2190. The Ki in test [3] came out at 19 nM.

Regarding `Nc1ccn([C@@H]2O[C@H](COP(=O)(O)OC(C(=O)N3CCCC3)P(=O)(O)O)[C@@H](O)[C@H]2O)c(=O)n1` (stereo in doubt; 5c-l) [listing 2 of 2 here], the Ki in test [3] was determined as 165 nM.

Regarding `Nc1ccn([C@@H]2O[C@H](COP(=O)(O)OC(C(=O)Nc3ccccc3)P(=O)(O)O)[C@@H](O)[C@H]2O)c(=O)n1` (stereo in doubt; 5b-s) [listing 2 of 2 here], in test [1], the inhibition came to 69.7%. Besides, the Ratio in test [2] amounted to 393.

Usually inhibition stands for the change of the read-out against control, counted positive when it falls. Usually Ki stands for the dissociation constant of the complex between target and ligand, obtained from inhibition or displacement.
